Results taken from ChEMBL document CHEMBL4814013, “Scaffold repurposing of fendiline: Identification of potent KRAS plasma membrane localization inhibitors” (Eur J Med Chem, 2021).
Activity calls are given as the source filed them. The rule behind the calls is not given here.

Legend:
MIA PaCa-2 [1] = test: Antiproliferative activity against human MIA PaCa-2 cells expressing KRAS mutant assessed as reduction in cell growth incubated for 72 hrs by CyQuant proliferation assay; assay type: functional, cell-based; details: MIA PaCa-2, 72 h
How it was run: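 Cells seeded in 96-well plates; after 24 h fresh growth medium with 0.1% DMSO vehicle or drug added (highest dose 30 µM for cancer lines), grown 72 h at 37 °C, 5% CO2. Live cell number measured by CyQUANT fluorescence. IC50 from three independent experiments. MEFs were isogenic lines carrying oncogenic BRAF or KRAS.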

MIA PaCa-2 [2] = test: Antitumor activity against human MIA PaCa-2 cells harboring KRAS mutant xenografted in nu/nu mouse assessed as reduction in tumor growth at 2.5 to 5 mg/kg, ip administered once daily for 5 days with 2 days break by caliper analysis; assay type: functional, organism-based; details: dose 2.5-5 mg/kg, time 5.0 day
How it was run: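 Female nu/nu mice given 2 × 10⁶ early-passage MiaPaCa-2 cells subcutaneously in the right flank, randomized 10 per group. Dosing began when tumors reached 100 mm³: 1, 2.5 or 5 mg/kg i.p. daily for 5 days with 2 days off, vehicle DMSO. Caliper readings every 3–4 days, V = 0.52 × length × width². Animals sacrificed when any tumor reached 1500 mm³.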

IC50 (MIA PaCa-2 [1]) [µM]	SMILES	Activity (MIA PaCa-2 [2])
3.1	COc1ccc([C@@H](C)N(CC=C(c2ccccc2)c2ccccc2)CCN2CCCC2)cc1	
	COc1ccc([C@@H](C)N(CC=C(c2ccccc2)c2ccccc2)CCCN2CCN(C)CC2)cc1	Active
